Activity calls are given as the source filed them. The calls are words filed in the database; no cut-off is given here.
Legend:
[1] = test system: NCI-H460; test: Cytotoxicity against human NCI-H460 cells after 1 hr; type: functional, cell-based; conditions: NCI-H460, 1 h
In short: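 Cells harvested at 72 h and counted by Coulter counter. IC50 is the concentration giving 50% less growth than untreated control, as mean of three assays.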

[2] = target: T1, DNA topoisomerase 1 (Homo sapiens) (UniProt P11387); test: Inhibition of human recombinant topoisomerase 1 assessed as DNA plasmid relaxation after 30 mins
T1 sequence (whole entry): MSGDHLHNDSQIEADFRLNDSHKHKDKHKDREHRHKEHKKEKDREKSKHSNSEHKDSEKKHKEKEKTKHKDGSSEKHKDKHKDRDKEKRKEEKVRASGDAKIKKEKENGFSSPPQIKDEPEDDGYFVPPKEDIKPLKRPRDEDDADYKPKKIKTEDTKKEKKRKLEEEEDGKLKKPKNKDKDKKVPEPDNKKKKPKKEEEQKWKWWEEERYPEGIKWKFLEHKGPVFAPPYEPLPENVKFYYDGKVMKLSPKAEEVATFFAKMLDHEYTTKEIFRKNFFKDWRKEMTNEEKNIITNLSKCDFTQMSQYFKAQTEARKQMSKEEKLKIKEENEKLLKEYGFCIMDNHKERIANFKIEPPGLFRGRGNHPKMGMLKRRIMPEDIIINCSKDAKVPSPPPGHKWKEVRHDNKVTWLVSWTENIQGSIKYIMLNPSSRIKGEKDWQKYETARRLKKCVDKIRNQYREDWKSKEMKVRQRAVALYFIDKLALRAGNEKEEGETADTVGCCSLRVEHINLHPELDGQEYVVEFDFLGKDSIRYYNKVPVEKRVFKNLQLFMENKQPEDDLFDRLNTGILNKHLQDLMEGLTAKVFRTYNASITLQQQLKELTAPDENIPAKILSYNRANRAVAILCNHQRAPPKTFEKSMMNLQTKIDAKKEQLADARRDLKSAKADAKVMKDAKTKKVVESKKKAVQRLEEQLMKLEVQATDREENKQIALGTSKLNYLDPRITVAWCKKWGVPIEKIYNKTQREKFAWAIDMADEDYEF
In short: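 Supercoiled pBR322 DNA (200 ng) with purified topo I in 20 mM Tris–HCl pH 7.6, 150 mM KCl, 5 mM MgCl2, 0.1 mM EDTA, 0.1 mM DTT, 0.5 µg/ml BSA. Compound at 1, 10, 50 µM, 30 min at 37 °C. Stopped with SDS/proteinase K at 42 °C for 45 min. Run on 0.8% agarose, ethidium bromide stained.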

[3] = target: T1, DNA topoisomerase 1 (Homo sapiens); test: Effect on stabilization of human recombinant topoisomerase 1-mediated DNA cleavage after 30 mins
In short: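 3'-end-labelled 751-bp BamHI–EcoRI SV40 DNA fragment (20,000 cpm/sample) with 640 ng full-length human recombinant topo I. Buffer: 10 mM Tris–HCl pH 7.6, 150 mM KCl, 5 mM MgCl2, 15 µg/ml BSA, 0.1 mM DTT. Drug at 1, 10, 50 µM, 30 min at 37 °C. Stopped with 0.5% SDS/0.3 mg/ml proteinase K, 45 min at 42 °C. Denaturing 8% polyacrylamide gel.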

Activity [2]	Activity [3]	SMILES	IC50 [1]
–	–	COc1cccc2c1C(=O)c1c(ccc3c(=O)cc(-c4ccccc4)oc13)C2=O	> 100 µM
–	–	Cc1cc(=O)c2ccc3c(c2o1)C(=O)c1c(OCCN(C)C)cccc1C3=O	7.15 µM
–	–	Cc1oc2c3c(ccc2c(=O)c1Br)C(=O)c1cccc(O)c1C3=O	6.5 µM
inactive	–	Cc1oc2c3c(ccc2c(=O)c1Br)C(=O)c1ccc(Br)c(O)c1C3=O	4.95 µM
–	Active	COc1cccc2c1C(=O)c1c(O)cccc1C2=O	> 100 µM
inactive	Active	Cc1cc(=O)c2ccc3c(c2o1)C(=O)c1c(O)cccc1C3=O	5.5 µM
–	–	O=C1c2cccc(O)c2C(=O)c2c1ccc1c(=O)cc(-c3ccccc3)oc21	7.06 µM
–	–	CC[C@@]1(O)C(=O)OCc2c1cc1n(c2=O)Cc2cc3c(CN(C)C)c(O)ccc3nc2-1 [TOPOTECAN]	1.18 µM
–	Active	COc1cccc2c1C(=O)c1c(OCCN(C)C)cccc1C2=O	> 100 µM
–	–	Cc1cc(=O)c2ccc3c(c2o1)C(=O)c1c(O)ccc([N+](=O)[O-])c1C3=O	9.1 µM
–	–	COc1cc(OC)c2c(c1)C(=O)c1cc(OC)c3c(=O)cc(C)oc3c1C2=O	> 100 µM
–	–	COc1cccc2c1C(=O)c1c(ccc3c(=O)cc(C)oc13)C2=O	> 260 µM
–	Active	COc1cccc2c1C(=O)c1c(O)ccc([N+](=O)[O-])c1C2=O	160 µM
–	–	Cc1cc(=O)c2c(O)cc3c(c2o1)C(=O)c1c(O)cc(O)cc1C3=O [TOPOPYRONE C]	29.5 µM

Source: ChEMBL document CHEMBL1141506, “Synthesis and cytotoxic activity of a new series of topoisomerase I inhibitors” (Bioorg Med Chem Lett, 2008)
